Data: PubChem BioAssay AID488830 (Molecular Libraries Program, Specialized Chemistry Center, …, 2010)
Activity calls are given as the source filed them.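 The calls were made as follows: active = IC50 at or below 10 µM; inactive = the rest.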

Tested on: HeLa UbG76V-GFP reporter turnover, GFP imaging
Assay: inhibitors of p97-dependent reporter degradation, SAR follow-up, imaging, human cell line, second optimization round (AID 488830)
Procedure, shortened: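 test system = UbG76V-GFP reporter HeLa cells | probe or stimulus = 4 µM MG132 reporter-loading pre-treatment | timing = 1 h MG132, 70–170 min compound chase | technique = GFP fluorescence imaging, mean per-cell intensity over ~500 cells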

| SMILES | IC50 |
| --- | --- |
| COc1cccc2c(NCc3ccccc3)nc(NCc3ccccc3)nc12 | 10 µM (inactive) |
| Cc1ccc(F)cc1Nc1nc(NCc2ccccc2)c2ccccc2n1 | 5 µM |
| c1ccc(CNc2nc(N3CCOc4ccccc43)nc3ccccc23)cc1 | 7 µM |
| O=C(NCc1ccco1)c1cc(S(=O)(=O)N2CCOCC2)ccc1Cl | > 25 µM (inactive) |
| Fc1cccc2nc(NCc3ccccc3)nc(NCc3ccccc3)c12 | 13 µM (inactive) |
| Clc1nc(NCc2ccc(Br)cc2)c2ccccc2n1 | 15 µM (inactive) |
| Clc1cccc(CNc2nc(Cl)nc3ccccc23)c1 | 18 µM (inactive) |
| COc1ccc2nc(NCc3ccccc3)nc(NCc3ccccc3)c2c1 | 8.6 µM |
| FC(F)(F)c1ccc2c(NCc3ccccc3)nc(NCc3ccccc3)nc2c1 | 19 µM (inactive) |
| CC(=O)Nc1ccc(NC(=O)c2ccccc2F)cc1 | > 25 µM (inactive) |
| CC(C)Sc1oc(-c2ccco2)nc1S(=O)(=O)c1ccc(F)cc1 | 28 µM (inactive) |
| Cc1ccc(CNc2nc(Cl)nc3ccccc23)cc1 | > 25 µM (inactive) |
| COc1cc2nc(NCc3ccccc3)nc(NCc3ccccc3)c2cc1OC | 8.8 µM |
| COc1ccc(CNc2nc(Cl)nc3ccccc23)cc1 | 18 µM (inactive) |
| Brc1cccc2c(NCc3ccccc3)nc(NCc3ccccc3)nc12 | > 30 µM (inactive) |
| COc1ccccc1CNc1nc(Cl)nc2ccccc12 | 19 µM (inactive) |
| N#Cc1ccc2c(NCc3ccccc3)nc(NCc3ccccc3)nc2c1 | 21 µM (inactive) |
| Clc1nc(NCc2ccccc2Cl)c2ccccc2n1 | 11 µM (inactive) |
| CN1CCN(S(=O)(=O)c2ccc(NC(=O)c3cccc(S(=O)(=O)N4CCCC4)c3)cc2)CC1 | > 25 µM (inactive) |
| Clc1nc(NCc2ccccc2Br)c2ccccc2n1 | 13 µM (inactive) |
| c1ccc(CNc2nc(N3CCc4ccccc43)nc3ccccc23)cc1 | 11 µM (inactive) |
| Fc1ccc(CNc2nc(Cl)nc3ccccc23)cc1 | 21 µM (inactive) |
| Fc1ccc2nc(NCc3ccccc3)nc(NCc3ccccc3)c2c1 | 8.2 µM |
| c1ccc(CNc2nc(N3CCNc4ccccc43)nc3ccccc23)cc1 | 6.3 µM |
| Clc1ccc2nc(NCc3ccccc3)nc(NCc3ccccc3)c2c1 | 6.6 µM |

| SMILES | IC50 |
| --- | --- |
| Fc1ccc2c(NCc3ccccc3)nc(NCc3ccccc3)nc2c1 | 6.1 µM |
| Fc1cccc2c(NCc3ccccc3)nc(NCc3ccccc3)nc12 | 18 µM (inactive) |
| COc1ccc(F)cc1Nc1nc(NCc2ccccc2)c2ccccc2n1 | 9.3 µM |
| Fc1cccc(CNc2nc(Cl)nc3ccccc23)c1 | 20 µM (inactive) |
| Cc1ccccc1CNc1nc(Cl)nc2ccccc12 | > 25 µM (inactive) |
| CCOC(=O)NC(NC(=O)OCC)C(=O)c1ccc(F)cc1 | > 25 µM (inactive) |
| Fc1ccccc1CNc1nc(Cl)nc2ccccc12 | 15 µM (inactive) |
| CC(C)(C)NC(=O)Nc1ccc2nccnc2c1 | > 25 µM (inactive) |
| COc1c(F)cccc1Nc1nc(NCc2ccccc2)c2ccccc2n1 | 12 µM (inactive) |
| Clc1nc(NCc2cccc(Br)c2)c2ccccc2n1 | 19 µM (inactive) |
| CC1(C)N(O)CC(c2cccs2)=[N+]1[O-] | > 25 µM (inactive) |
| Brc1ccc2c(NCc3ccccc3)nc(NCc3ccccc3)nc2c1 | 10 µM (inactive) |
| c1ccc(CNc2nc(N3CCCc4ccccc43)nc3ccccc23)cc1 | 10 µM (inactive) |
| Cc1ccc(C2=[N+]([O-])C3(CCCCC/C3=N\O)N(O)C2(C)C)o1 (stereo unspecified) | > 25 µM (inactive) |
| O=C1C(C=NCC2CCCO2)=C(O)c2ccccc21 (stereo unspecified) | > 25 µM (inactive) |
| O=S(=O)(NC1CCCCC1)c1ccc(Br)cc1 | > 30 µM (inactive) |
| CC(C)n1c2ccccc2c2nnc(SCC(=O)OCN3C(=O)c4ccccc4C3=O)nc21 | 20 µM (inactive) |
| Cc1cccc(CNc2nc(Cl)nc3ccccc23)c1 | 22 µM (inactive) |
| Fc1ccccc1-c1nc(NCc2ccccc2)c2ccccc2n1 | 8 µM |
| Clc1ccc(CNc2nc(Cl)nc3ccccc23)cc1 | 14 µM (inactive) |
| Cc1ccc2c(NCc3ccccc3)nc(NCc3ccccc3)nc2c1 | 6.1 µM |
| COc1ccc(Nc2nc(Nc3ccc(OC)cc3)c3ccccc3n2)cc1 | 23 µM (inactive) |
| COc1cccc(CNc2nc(Cl)nc3ccccc23)c1 | 13 µM (inactive) |
| Clc1cccc2nc(NCc3ccccc3)nc(NCc3ccccc3)c12 | 16 µM (inactive) |
| O=C(C1CCCN(S(=O)(=O)c2cnc[nH]2)C1)N(CCc1ccccc1)Cc1ccccc1 (stereo unspecified) | 12 µM (inactive) |

Other lines, results leading:

| IC50 | SMILES |
| --- | --- |
| 4.7 µM | COc1ccc(Nc2nc(NCc3ccccc3)c3ccccc3n2)cc1F |
| 21 µM (inactive) | Cc1ccc(Nc2nc(Nc3ccc(C)cc3)c3ccccc3n2)cc1 |
| 7.8 µM | Fc1ccccc1CNc1nc(Nc2cccc(Cl)c2)nc2ccccc12 |
| 7.2 µM | c1ccc(Nc2nc(Nc3ccccc3)c3ccccc3n2)cc1 |
| 6.3 µM | Fc1cccc(CNc2nc(Nc3cccc(Cl)c3)nc3ccccc23)c1 |
| 13 µM (inactive) | COc1ccc(Nc2nc(Nc3cccc(Cl)c3)nc3ccccc23)cc1 |
| 12 µM (inactive) | Clc1cccc(Nc2nc(NCc3ccccc3Br)c3ccccc3n2)c1 |
| 3.7 µM | Cc1c(F)cccc1Nc1nc(NCc2ccccc2)c2ccccc2n1 |
| 5.4 µM | Cc1cc(F)cc(Nc2nc(NCc3ccccc3)c3ccccc3n2)c1 |
| 18 µM (inactive) | Clc1cccc(Nc2nc(NCc3ccccc3Cl)c3ccccc3n2)c1 |
| 12 µM (inactive) | Clc1cccc(Nc2nc(Nc3ccccc3)c3ccccc3n2)c1 |
| 11 µM (inactive) | COc1ccccc1CNc1nc(Nc2cccc(Cl)c2)nc2ccccc12 |
| 9.9 µM | COc1cccc(CNc2nc(Nc3cccc(Cl)c3)nc3ccccc23)c1 |
| 9.7 µM | Cc1cccc(CNc2nc(Nc3cccc(Cl)c3)nc3ccccc23)c1 |
| 7 µM | Cc1ccc(Cl)cc1Nc1nc(NCc2ccccc2)c2ccccc2n1 |
| 11 µM (inactive) | COc1ccc(CNc2nc(Nc3cccc(Cl)c3)nc3ccccc23)cc1 |

| IC50 | SMILES |
| --- | --- |
| 6.3 µM | COc1c(Cl)cccc1Nc1nc(NCc2ccccc2)c2ccccc2n1 |
| 10 µM (inactive) | Clc1cccc(Nc2nc(NCc3ccc(Br)cc3)c3ccccc3n2)c1 |
| 21 µM (inactive) | Clc1ccc(Nc2nc(Nc3cccc(Cl)c3)nc3ccccc23)cc1 |
| 16 µM (inactive) | COc1ccc(Cl)cc1Nc1nc(NCc2ccccc2)c2ccccc2n1 |
| 9.9 µM | Clc1cccc(Nc2nc(NCc3cccc(Br)c3)c3ccccc3n2)c1 |
| 12 µM (inactive) | Cc1ccc(CNc2nc(Nc3cccc(Cl)c3)nc3ccccc23)cc1 |
| 5.7 µM | Fc1ccc(CNc2nc(Nc3cccc(Cl)c3)nc3ccccc23)cc1 |
| 19 µM (inactive) | O=[N+]([O-])c1cccc(Nc2nc(NCc3ccccc3)c3ccccc3n2)c1 |
| > 30 µM (inactive) | Cc1ccc(Nc2nc(Nc3cccc(Cl)c3)nc3ccccc23)cc1 |
| 15 µM (inactive) | Clc1cccc(CNc2nc(Nc3cccc(Cl)c3)nc3ccccc23)c1 |
| 6.3 µM | Clc1ccc2c(NCc3ccccc3)nc(NCc3ccccc3)nc2c1 |
| 21 µM (inactive) | FC(F)(F)c1cccc(Nc2nc(NCc3ccccc3)c3ccccc3n2)c1 |
| 5.2 µM | Cc1ccc(Nc2nc(NCc3ccccc3)c3ccccc3n2)cc1F |
| 5.5 µM | Cc1c(Cl)cccc1Nc1nc(NCc2ccccc2)c2ccccc2n1 |
| 7.6 µM | Clc1ccc(CNc2nc(Nc3cccc(Cl)c3)nc3ccccc23)cc1 |
